The subject of experiment [1] is Matrix protein 2 (Influenza A virus), P06821 [V27A]. The experiment can be described thus: Inhibition of Influenza A virus (A/Puerto Rico/8/1934(H1N1)) M2 channel V27A mutant expressed in Xenopus oocytes at 100 uM by two-electrode voltage clamp assay. Type of experiment: cell-based. Conditions: Oocyte. The essentials: (§1)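 Influenza A/Udorn/72 M2 cDNA, wild type or S31N or V27A mutant made by site-directed mutagenesis, expressed from mRNA microinjected into Xenopus oocytes. Two-electrode voltage clamp recording was done 48–72 h after injection. Compound was applied at pH 5.5 for 2 min once inward current peaked. Residual current was compared with current before application.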

Experiment [2] concerns Matrix protein 2 (Influenza A virus), P06821 [withheld]. Description: Inhibition of Influenza A virus (A/Puerto Rico/8/1934(H1N1)) M2 channel S31N mutant expressed in Xenopus oocytes at 100 uM by two-electrode voltage clamp assay. The class given is cell-based. Conditions: Oocyte. The essentials:
as §1

From ChEMBL document CHEMBL1933044 come the findings set out here.

The structures appear in SMILES notation. Active and inactive are the calls of the source. The calls are words filed in the database; no cut-off is given here.

With `CN(C)C12CC3CC(C)(CC(C1)c1ccccc13)C2`, the inhibition result in experiment [1] and in experiment [2] was “inactive” each time.
For the compound `CC12CC3CC(NCc4ccccc4)(CC(C1)c1ccccc13)C2`, the inhibition entry in experiment [1] and in experiment [2] was “inactive” throughout.
`CC12CC3CC(N)(CC(C1)c1ccccc13)C2`: the inhibition entry in experiment [1] and in experiment [2] was “inactive” each time.
